# Target: T1, Dihydroorotate dehydrogenase (quinone), mitochondrial (Homo sapiens, UniProt Q02127)
# Test: Inhibition of DHODH (unknown origin) using L-DHO, DUQ, DCIP as substrate at 10 uM preincubated for 30 mins followed by substrate addition measured after 20 mins by multilabel plate reader analysis relative to control
# How it was run: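 Single-concentration screen at 10 µM. DHODH (25 ng) was preincubated with compound for 30 min at room temperature in 50 mM Tris-HCl, 150 mM KCl, 0.8% Triton, pH 8.0, with 1% DMSO final. The reaction was started with a substrate mix of 20 mM L-DHO, 2 mM DUQ and 2 mM DCIP (added-mix concentrations). DCIP reduction was followed as the drop in A610, read from 20 min, every 10 min for 1 h.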
# T1 sequence (Q02127 whole entry): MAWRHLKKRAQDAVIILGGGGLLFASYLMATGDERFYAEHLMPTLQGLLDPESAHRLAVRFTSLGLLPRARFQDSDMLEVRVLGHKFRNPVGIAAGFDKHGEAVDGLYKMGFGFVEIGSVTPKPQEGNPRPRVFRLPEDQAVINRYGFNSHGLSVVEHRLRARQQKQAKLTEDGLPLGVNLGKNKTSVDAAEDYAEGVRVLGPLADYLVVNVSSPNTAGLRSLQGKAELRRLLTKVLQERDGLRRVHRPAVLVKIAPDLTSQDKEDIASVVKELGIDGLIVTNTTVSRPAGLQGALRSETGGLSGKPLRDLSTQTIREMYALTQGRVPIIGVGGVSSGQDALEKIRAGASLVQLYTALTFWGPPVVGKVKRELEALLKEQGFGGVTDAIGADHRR
row,SMILES,inhibition [%]
1,NC(=O)c1cccc2[nH]c(-c3ccc(-c4ccc(C(=O)N5CCCC5)nc4)cc3)nc12,< 15
2,NC(=O)c1cccc2[nH]c(-c3ccc(-c4ccc(OCCCN5CCCCC5)cc4)cc3)nc12,< 15
3,NC(=O)c1cccc2[nH]c(-c3ccc(C(F)(F)F)cc3)nc12,< 15
4,COc1ccc(-c2nc3c(C(N)=O)cccc3[nH]2)cc1,< 15
5,COc1cc(-c2ccc(-c3nc4c(C(N)=O)cc(F)cc4[nH]3)cc2)ccc1NC(=O)C1CC1,< 15

# More lines, now with the values ahead:
row,inhibition [%],SMILES
1,< 15,Cc1cc(C(N)=O)c2nc(-c3ccc(C(F)(F)F)cc3)[nH]c2c1
2,< 15,COc1ccc(-c2nc3c(C(N)=O)cc(C)cc3[nH]2)cc1
3,< 15,Cc1cc(C(N)=O)c2nc(-c3ccc(-c4ccc(C(=O)N5CCCC5)cc4)cc3)[nH]c2c1
4,< 15,CCC(=O)Nc1ccc(-c2ccc(-c3nc4c(C(N)=O)cc(F)cc4[nH]3)cc2)cc1
5,< 15,Cc1cc(C(N)=O)c2nc(-c3ccc(C#N)cc3)[nH]c2c1

# Target: T1, Dihydroorotate dehydrogenase (quinone), mitochondrial
# Test: Inhibition of DHODH (unknown origin) using L-DHO, DUQ, DCIP as substrate preincubated for 30 mins followed by substrate addition measured after 20 mins by multilabel plate reader analysis
row,IC50 [nM],SMILES
1,13,CC(=O)Nc1ccc(COc2ccc(-c3ccc(-c4nc5c(C(=O)O)cc(C)cc5[nH]4)cc3)cc2)cc1
2,28,CC(=O)Nc1cccc(COc2ccc(-c3ccc(-c4nc5c(C(=O)O)cc(C)cc5[nH]4)cc3)cc2)c1
3,210,CC(=O)Nc1ccc(-c2ccc(-c3nc4c(C(=O)O)cc(C)cc4[nH]3)cc2)cc1
4,1380,CC(=O)Nc1cccc(-c2ccc(-c3nc4c(C(=O)O)cc(C)cc4[nH]3)cc2)c1
5,300,CC(=O)Nc1ccccc1COc1ccc(-c2ccc(-c3nc4c(C(=O)O)cc(C)cc4[nH]3)cc2)cc1
6,7800,Cc1cc(C(N)=O)c2nc(-c3ccc(-c4ccccc4)cc3)[nH]c2c1
7,9800,NC(=O)c1cccc2[nH]c(-c3ccc(-c4ccccc4)cc3)nc12

# Target: Poly [ADP-ribose] polymerase 1 (Homo sapiens, UniProt P09874)
# Sequence (P09874 whole entry): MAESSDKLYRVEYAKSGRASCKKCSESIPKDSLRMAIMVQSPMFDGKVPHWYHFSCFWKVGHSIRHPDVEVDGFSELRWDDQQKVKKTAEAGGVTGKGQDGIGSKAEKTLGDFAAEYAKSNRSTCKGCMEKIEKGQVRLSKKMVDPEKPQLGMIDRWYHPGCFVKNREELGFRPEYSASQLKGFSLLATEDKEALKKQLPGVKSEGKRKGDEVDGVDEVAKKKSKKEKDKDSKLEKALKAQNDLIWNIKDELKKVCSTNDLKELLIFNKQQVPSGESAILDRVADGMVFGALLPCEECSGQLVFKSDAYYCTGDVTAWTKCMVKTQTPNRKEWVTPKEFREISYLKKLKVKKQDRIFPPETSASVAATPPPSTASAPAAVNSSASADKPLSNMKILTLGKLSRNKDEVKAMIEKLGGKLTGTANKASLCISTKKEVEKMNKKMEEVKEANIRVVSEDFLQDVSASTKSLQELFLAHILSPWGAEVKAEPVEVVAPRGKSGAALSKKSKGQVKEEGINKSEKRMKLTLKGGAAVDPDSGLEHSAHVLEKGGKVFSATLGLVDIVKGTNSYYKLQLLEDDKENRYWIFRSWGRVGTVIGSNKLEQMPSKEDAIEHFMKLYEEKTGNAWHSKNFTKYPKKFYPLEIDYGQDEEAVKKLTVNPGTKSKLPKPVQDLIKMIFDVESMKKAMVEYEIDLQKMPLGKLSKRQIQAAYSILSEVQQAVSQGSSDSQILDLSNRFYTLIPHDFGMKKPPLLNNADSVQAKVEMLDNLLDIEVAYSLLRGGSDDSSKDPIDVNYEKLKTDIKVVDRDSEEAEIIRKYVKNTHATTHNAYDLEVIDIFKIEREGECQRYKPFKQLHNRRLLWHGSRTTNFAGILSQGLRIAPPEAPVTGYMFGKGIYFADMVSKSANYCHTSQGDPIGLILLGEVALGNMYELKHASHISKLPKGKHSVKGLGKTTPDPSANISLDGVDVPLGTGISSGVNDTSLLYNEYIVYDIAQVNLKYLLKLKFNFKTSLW
# Test: Inhibition of PARP-1 (unknown origin) assessed as incorporation of biotinylated poly (ADP-ribose) onto histone protein after 60 mins by TACS-Sapphire substarte-based colorimetric analysis
row,SMILES,IC50 [nM]
1,NC(=O)c1cccc2[nH]c(-c3ccc(-c4ccc(C(=O)N5CCCC5)nc4)cc3)nc12,12
2,NC(=O)c1cccc2[nH]c(-c3ccc(-c4ccc(OCCCN5CCCCC5)cc4)cc3)nc12,2280
3,NC(=O)c1cc(F)cc2[nH]c(-c3ccc(-c4cccc(NC(=O)C5CC5)c4)cc3F)nc12,1280
4,NC(=O)c1cccc2[nH]c(-c3ccc(-c4cncc(CN5CCCC5)c4)cc3)nc12,61
5,NC(=O)c1cccc2[nH]c(-c3ccc(-c4cncc(C(=O)N5CCCC5)c4)cc3)nc12,29
6,NC(=O)c1cccc2[nH]c(-c3ccc(-c4ccc(OCCN5CCCCC5)cc4)cc3)nc12,720
7,NC(=O)c1cc(F)cc2[nH]c(-c3ccc(-c4ccc(NC(=O)C5CC5)cc4F)cc3F)nc12,84
8,NC(=O)c1cccc2[nH]c(-c3ccc(-c4ccc(C(=O)N5CCCC5)cc4)cc3)nc12,310
9,COc1cc(-c2ccc(-c3nc4c(C(N)=O)cc(F)cc4[nH]3)cc2)ccc1NC(=O)C1CC1,5960
10,COc1cc(-c2ccc(-c3nc4c(C(N)=O)cc(F)cc4[nH]3)c(F)c2)ccc1NC(=O)C1CC1,980

# More lines, now with the values ahead:
row,IC50 [nM],SMILES
1,140,CC(=O)Nc1ccccc1-c1ccc(-c2nc3c(C(N)=O)cccc3[nH]2)cc1
2,32,NC(=O)c1cccc2[nH]c(-c3ccc(-c4ccc(N)nc4)cc3)nc12
3,49,CC(=O)Nc1ccc(-c2ccc(-c3nc4c(C(N)=O)cccc4[nH]3)cc2)cn1
4,10600,CC(=O)Nc1ccccc1COc1ccc(-c2ccc(-c3nc4c(C(=O)O)cc(C)cc4[nH]3)cc2)cc1
5,1720,CCC(=O)Nc1ccc(-c2ccc(-c3nc4c(C(N)=O)cc(F)cc4[nH]3)cc2)cc1
6,460,CC(=O)Nc1cccc(-c2ccc(-c3nc4c(C(N)=O)cccc4[nH]3)cc2)c1
7,710,NC(=O)c1cccc2[nH]c(-c3ccc(-c4ccccc4)cc3)nc12

# Target: T1, Dihydroorotate dehydrogenase (quinone), mitochondrial
# Test: Inhibition of DHODH (unknown origin) using L-DHO, DUQ, DCIP as substrate at 1 uM preincubated for 30 mins followed by substrate addition measured after 20 mins by multilabel plate reader analysis relative to control
row,inhibition [%],SMILES
1,45,CC(=O)Nc1cccc(-c2ccc(-c3nc4c(C(N)=O)cccc4[nH]3)cc2)c1

# Target: T1, Dihydroorotate dehydrogenase (quinone), mitochondrial
# Test: Inhibition of human DHODH using L-DHO, DUQ, DCIP as substrate preincubated for 30 mins followed by substrate addition measured after 20 mins
row,IC50 [nM],SMILES
1,750,O=C(O)c1cccc2[nH]c(-c3ccc(-c4ccccc4)cc3)nc12

# Source: ChEMBL document CHEMBL3593177, “Benzimidazole derivatives as potential dual inhibitors for PARP-1 and DHODH” (Bioorg Med Chem, 2015)
